In all, about 310,000 compounds went through this assay and about 1,500 (0.48%) were called active.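 Rule for the calls: active = B-score above 5 SD of library B-scores, and initial fluorescence ratio not above library mean plus 5 SD; inactive = the rest.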 This excerpt belongs to a sample that is enriched for actives.
biological target: Short transient receptor potential channel 4 (Mus musculus) (UniProt Q9QUQ5); test: activators of mouse TRPC4 channel, primary screen, Fluo4 calcium, HEK293 TRPC4beta/mu-opioid cells (AID 2237); conditions: Fluo4 calcium fluorescence, at 10 µM; stronger effect = higher value;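 for B-score: positive B-score marks a calcium rise read as TRPC4 activation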
How it was run: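 Material: TRPC4beta and mu-opioid receptor HEK293 stable cells | Incubation: 45 min room-temperature Fluo4 loading, 110 s read | Detection: Kinetic Fluo4 calcium fluorescence | Measure: Integrated baseline-normalised fluorescence ratio, converted to per-well B score | Benchmarks: Low control buffer alone, high control maximal DAMGO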

Chain of Short transient receptor potential channel 4 (Mus musculus) (Q9QUQ5 whole entry, looked up): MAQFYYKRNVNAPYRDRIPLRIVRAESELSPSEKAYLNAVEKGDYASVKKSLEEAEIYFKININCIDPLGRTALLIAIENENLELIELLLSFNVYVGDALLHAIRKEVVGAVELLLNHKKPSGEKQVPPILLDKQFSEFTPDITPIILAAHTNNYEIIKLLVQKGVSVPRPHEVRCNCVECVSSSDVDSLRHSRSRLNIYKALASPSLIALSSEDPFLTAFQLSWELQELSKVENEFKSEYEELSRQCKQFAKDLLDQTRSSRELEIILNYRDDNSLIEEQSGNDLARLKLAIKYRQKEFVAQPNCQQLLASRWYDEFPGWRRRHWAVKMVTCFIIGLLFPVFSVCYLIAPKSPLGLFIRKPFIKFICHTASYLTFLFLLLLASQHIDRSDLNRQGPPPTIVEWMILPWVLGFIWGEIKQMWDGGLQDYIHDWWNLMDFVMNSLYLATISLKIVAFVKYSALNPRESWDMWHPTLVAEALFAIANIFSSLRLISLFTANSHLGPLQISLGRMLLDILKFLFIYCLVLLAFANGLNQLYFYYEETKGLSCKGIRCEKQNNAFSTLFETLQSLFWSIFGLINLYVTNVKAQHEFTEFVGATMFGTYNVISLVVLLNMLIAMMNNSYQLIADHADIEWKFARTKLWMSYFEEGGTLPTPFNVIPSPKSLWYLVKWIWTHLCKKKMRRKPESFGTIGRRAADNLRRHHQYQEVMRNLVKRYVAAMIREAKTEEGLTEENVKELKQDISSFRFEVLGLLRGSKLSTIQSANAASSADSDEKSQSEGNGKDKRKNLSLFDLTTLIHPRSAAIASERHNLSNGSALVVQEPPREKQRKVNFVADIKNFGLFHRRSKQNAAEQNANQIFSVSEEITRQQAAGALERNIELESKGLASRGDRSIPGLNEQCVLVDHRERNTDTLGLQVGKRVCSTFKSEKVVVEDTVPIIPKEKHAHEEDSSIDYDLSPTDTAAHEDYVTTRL

| Structure (SMILES) | B-score |
| --- | --- |
| COc1ccc(C(=O)NNC(=S)NC(=O)c2ccccc2)cc1 | 180 (active) |
| COc1cc(OC)c(-n2c(C)cc(C=O)c2C)cc1Cl | inactive |
| O=C(NC1CCN(S(=O)(=O)c2ccc(F)cc2)CC1)c1ccccc1 | inactive |
| COc1ccc(C(=O)NC2CCN(C(=S)NCCc3ccccc3)CC2)cc1 | inactive |
| Cc1ccc(CCN2CC(C(=O)NCCc3ccccc3)CC2=O)cc1 (stereo not given) | inactive |
| O=S(=O)(NCCc1csc(-c2ccccc2)n1)c1cccnc1 | 102 (active) |
| CC(C)N1CCC(NC(=O)Nc2ccccc2)CC1 | inactive |
| Cc1ccc(-n2[nH]c(C)c(/C=N/N3C(=O)c4cccc5cccc(c45)C3=O)c2=O)cc1 | 131 (active) |
| COc1ccc(N2CCN(C(=O)c3cccs3)CC2)cc1 | inactive |
| O=C(NCc1ccccc1)C1=C[C@@H](C2CCCCC2)C[C@@H](OCc2ccc(CO)cc2)O1 | 151 (active) |
| O=C(CCCN=C1NS(=O)(=O)c2ccccc21)OCC(=O)c1ccc(F)c(F)c1 | 50 (active) |
| CC(=O)N1CCN(CC(c2ccccc2)c2ccccc2)CC1 | inactive |
| COc1ccc2nc(/N=C(\N)NC(=O)Nc3ccccc3)nc(C)c2c1 | inactive |
| COc1ccc(-n2ncc3c(SCC(=O)NNC(C)=O)ncnc32)cc1 | inactive |
| CN(C)CCCN(C(=O)c1ccc(S(=O)(=O)N2CCCCCC2)cc1)c1nc2cc3c(cc2s1)OCCO3 | inactive |
| CCCc1ccc(OCCNC(=O)c2ccco2)cc1 | inactive |
| CC1CCCN(S(=O)(=O)c2ccc(C(=O)Nc3nnc(-c4ccncc4)o3)cc2)C1 (stereo not given) | inactive |
| C[C@]1(C(=O)NCCc2c[nH]c3ccccc23)C=C[C@@H](Cc2ccccc2)N1C(=O)c1ccccc1 | inactive |
| CC(C)Oc1ccc(CCC(=O)NNC(=S)NCc2ccccc2)cc1 | 123 (active) |
| COc1cc(C(=O)N(C)Cc2cccc(OC)c2OC)ccc1OCC(=O)Nc1cccc(C(F)(F)F)c1 | inactive |
| COc1cc(CN2CCCC(C(=O)c3ccc(SC)cc3)C2)cc(Cl)c1O (stereo not given) | inactive |
| NS(=O)(=O)c1ccc(CCNc2nc(C(F)(F)F)nc3ccccc23)cc1 | inactive |

| Structure (SMILES) | B-score |
| --- | --- |
| CC(O)CN(Cc1ccc(Cl)cc1)CC(C)O (stereo not given) | inactive |
| COc1ccccc1N1CCN(c2nc(C)cc(=O)[nH]2)CC1 | inactive |
| CCCCSc1[nH]c(=O)c(C(=O)OCC)cc1C#N | 56 (active) |
| COCCN1C2=C(COC(C)(C)C2)C(=S)NC1c1ccccc1 (stereo not given) | 76 (active) |
| CC1CCN(C(=O)C2CCN(S(=O)(=O)N3CCC4(CC3)OCCO4)CC2)CC1 | inactive |
| CCOc1ccc(S(=O)(=O)NCCC(=O)NCC(C)(C)N2CCOCC2)cc1 | inactive |
| CN1CCN(C(=O)CCc2ncc(C(F)(F)F)cc2Cl)CC1 | inactive |
| O=C(NNC(=S)NCc1ccccc1)c1ccc(OC(F)F)cc1 | inactive |
| C/C(=N/OC(=O)c1ccc(Br)cc1)c1ccc(C)cc1 | inactive |
| COC(=O)C(CC(=O)Nc1cc(C)ccc1C)Nc1ccccc1OC (stereo not given) | 69 (active) |
| Cc1ccc(CN2CCN(Cc3ccccc3-c3ccco3)CC2CCO)o1 (stereo not given) | inactive |
| Cc1cc(-c2ccc(C)c(S(=O)(=O)NCCCN(Cc3ccccc3)C(C)C)c2)on1 | 127 (active) |
| CCc1ccc(-c2nn(-c3ccccc3)cc2CSC(=N)N)cc1 | 260 (active) |
| Cc1ccc(C(=O)NNC(=O)C(C)Oc2ccc3ccccc3c2)o1 (stereo not given) | inactive |
| COc1ccc(C(=O)NC(=S)NC2CCCCC2)cc1 | inactive |
| CCCCN(CC)CCCNC(=O)CS(=O)(=O)Cc1nc(-c2cccc(OC)c2)oc1C | 56 (active) |
| CCc1ccc(C(CNc2nc(C(F)(F)F)nc3ccccc23)N(C)C)cc1 (stereo not given) | 51 (active) |
| COc1ccc(Cl)cc1S(=O)(=O)N1CCC(O)(c2ccc(Cl)cc2)CC1 | inactive |
| Cc1[nH]c2ccccc2c1-c1ccc(Cl)nn1 | inactive |
| S=c1nc(C23CC4CC(CC(C4)C2)C3)nc2sccn12 | inactive |
| Cc1ccc(S(=O)(=O)NCC(=O)N(CC(=O)NCC2CCCO2)c2cccc(F)c2)cc1 (stereo not given) | inactive |
| CCOc1ccccc1-c1nc(CN2CCC(C(=O)N3CCOCC3)CC2)c(C)o1 | inactive |

| Structure (SMILES) | B-score |
| --- | --- |
| CCOC(=O)C1CCCCN1Cc1ccc(OC)c(OC)c1OC (stereo not given) | inactive |
| COc1ccc(Cl)cc1NC(=O)[C@@H]1CCCN1C(=O)c1cccs1 | inactive |
| c1ccc(-c2ccccc2OCCN2CCCCC2)cc1 | inactive |
| CC(C)Sc1ncnc2c1cnn2-c1ccccc1 | inactive |
| CC1(C)C=C2[C@H]3CC[C@@H]4[C@@]5(C)CCC(=O)C(C)(C)[C@@H]5CC[C@@]4(C)[C@]3(C)CC[C@@]2(C(=O)O)CC1 | inactive |
| COc1ccc(N(CC(=O)Nc2ccc(C)cc2C)S(=O)(=O)c2ccccc2[N+](=O)[O-])c(OC)c1 | inactive |
| O=C(C1=C[C@H](C2CC2)C[C@H](OCc2ccc(CO)cc2)O1)N1CCN(Cc2ccccc2)CC1 | inactive |
| CCOc1ccccc1CNS(=O)(=O)c1cc(-c2cc(C)no2)ccc1C | inactive |
| O=C(NNC(=S)NCc1ccco1)C(c1ccccc1)c1ccccc1 | inactive |
| COc1ccc(C(=O)NNC(=S)NC(=O)c2ccccc2[N+](=O)[O-])cc1 | inactive |
| CCOc1ccc(CN2CCNC(=O)C2CC(=O)NCCCC2CCCC2)cc1 (stereo not given) | inactive |
| O=S1(=O)CC/C(=N\Nc2ccc(F)cc2)c2ccsc21 | inactive |
| CCN(CC(=O)NCc1cccs1)C(=O)c1ccc(OC)c(S(=O)(=O)N2CCOCC2)c1 | inactive |
| Cc1cccc(-c2nc3ccccc3c(=O)n2NC(=O)Cc2ccc(Cl)cc2)c1 | inactive |
| COc1ccc(CN2CCNC(=O)C2CC(=O)N(C)Cc2ccccn2)cc1OC (stereo not given) | inactive |
| COc1ccc(C(CNC(=O)c2ccc(S(=O)(=O)Nc3ccccc3F)cc2)N(C)C)cc1 (stereo not given) | inactive |
| COc1ccc(-n2nc(C(=O)NCC(=O)Nc3cccc(C)n3)c3ccccc3c2=O)cc1 | inactive |
| CC(=O)N1CC2(C)CN(C(C)=O)CC(C)(C1)C2=O | inactive |
| COc1ccc(Cl)cc1C(=O)NNC(=O)c1nc2nc(C)cc(C)n2n1 | inactive |
| CN(Cc1ccco1)S(=O)(=O)c1nnc(NC(=O)c2ccccc2)s1 | inactive |
| COc1cccc(/C=N/NC(=O)C(=O)N2CCCC2)c1 | inactive |
